The array DNA melting data of Ke et al. (doi:10.1101/2024.01.08.574731)

Experiments:
[1] = folding enthalpy; higher = less favourable; fluorescence melt of hairpins on a sequencing array, two-state fit; conditions: sodium 0.088 M
In short: (§1)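 Library hairpins on a sequenced MiSeq flow cell carried annealed Cy3 and quencher oligos, and their Cy3 fluorescence was imaged in 50 mM Na-HEPES pH 8.0 with 25 mM NaCl, in 2.5 °C steps up to 60 °C. Signals were normalised to Cy3 before quenching and to control constructs. Melting temperature and folding enthalpy were obtained from bootstrapped two-state fits, combined by inverse-variance weighting across four replicates, and the fitted temperatures were then raised by 9.35 °C to match UV melts.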

[2] = melting temperature; fluorescence melt of hairpins on a sequencing array, two-state fit, raised by 9.35 °C to match UV melts; conditions: sodium 0.088 M
In short: as §1

| Sequence | folding enthalpy [1] | Tm [2] |
| --- | --- | --- |
| GGTCACGAAAGTGGACC ((((((....))).))) | -122 kJ/mol | 55.3 °C |
| GGTCACGAAAGTGTAACC ((((((....)))..))) | -76.6 kJ/mol | 39.6 °C |
| GGTCACGAAAGTGTACC ((((((....))).))) | -107 kJ/mol | 51.5 °C |
| GGTCACGCGAAAGCGACC (((..(((....)))))) | -59.3 kJ/mol | 47.4 °C |
| GGTCACGGAAACACGACC ((((..(....)..)))) | -77.5 kJ/mol | 34.5 °C |
| GGTCAGCCGAAAGGCACC (((..(((....)))))) | -47.6 kJ/mol | 38.3 °C |
| GGTCAGGAAACTGACC ((((((....)))))) | -186 kJ/mol | 59.9 °C |
| GGTCAGGGAAACCCAACC (((..((....))..))) | -39 kJ/mol | 29 °C |
| GGTCAGGGAAACCCGACC ((((.((....)).)))) | -136 kJ/mol | 50.2 °C |
| GGTCAGTCGAAAGACACC (((..(((....)))))) | -55.5 kJ/mol | 32.9 °C |
| GGTCATCGAAAGATAACC (((.(((....))).))) | -112 kJ/mol | 39.4 °C |
| GGTCATCGAAAGATTACC (((.(((....))).))) | -143 kJ/mol | 42.6 °C |
| GGTCATGGAAACATGACC (((((((....))))))) | -217 kJ/mol | 65.5 °C |
| GGTCATGGAAACATGGCC ((.((((....)))).)) | -252 kJ/mol | 54.5 °C |
| GGTCATGGAAACGTGATC (.(((.(....).))).) | -83.8 kJ/mol | 35.5 °C |
| GGTCCAGGAAACCGGACC (((((.(....).))))) | -162 kJ/mol | 53.3 °C |
| GGTCCAGGAAACTGGGCC ((.((((....)))).)) | -182 kJ/mol | 60.2 °C |
| GGTCCCCCGAAAGGGACC (((..(((....)))))) | -125 kJ/mol | 63.9 °C |
| GGTCCCGAAAGGGAACC ((((((....))).))) | -77.3 kJ/mol | 60.5 °C |
| GGTCCCGAAAGGGCTACC ((((((....)))..))) | -45.6 kJ/mol | 39.8 °C |
| GGTCCGACGAAAGTCACC (((..(((....)))))) | -58.9 kJ/mol | 28.4 °C |
| GGTCCGCGAAAGCGACC (((.(((....)))))) | -70.1 kJ/mol | 62.4 °C |
| GGTCCGGGAAACCAGACC ((((.((....)).)))) | -119 kJ/mol | 46.4 °C |

| Sequence | folding enthalpy [1] | Tm [2] |
| --- | --- | --- |
| GGTCCGGGAAACTGGACC (((((.(....).))))) | -189 kJ/mol | 58.8 °C |
| GGTCCTCCGAAAGGAACC (((..(((....)))))) | -54.4 kJ/mol | 32.9 °C |
| GGTCGACCGAAAGGTACC (((..(((....)))))) | -58.6 kJ/mol | 31.8 °C |
| GGTCGAGGAAACTCGATC (.(((((....))))).) | -128 kJ/mol | 52.2 °C |
| GGTCGAGGAAACTTGGCC ((.(.((....)).).)) | -106 kJ/mol | 42.4 °C |
| GGTCGCCCGAAAGGGACC (((..(((....)))))) | -66.3 kJ/mol | 45.1 °C |
| GGTCGCGAAAGCGACACC ((((((....)))..))) | -23.3 kJ/mol | 60.7 °C |
| GGTCGCGAAAGCGGACC ((((((....))).))) | -95.6 kJ/mol | 67.1 °C |
| GGTCGCGAAAGCGGCACC ((((((....)))..))) | -38.9 kJ/mol | 52.8 °C |
| GGTCGCGAAAGCGGGACC ((((((....)))..))) | -79.2 kJ/mol | 52.1 °C |
| GGTCGCGGAAACACGACC (((((.(....).))))) | -172 kJ/mol | 56.9 °C |
| GGTCGGGGAAACTCGGCC ((.((.(....).)).)) | -142 kJ/mol | 49.1 °C |
| GGTCGTGCGAAAGCAACC (((..(((....)))))) | -33.6 kJ/mol | 27.6 °C |
| GGTCGTGGAAACACAACC (((.(((....))).))) | -115 kJ/mol | 42.5 °C |
| GGTCGTGGAAACACGGCC ((.((((....)))).)) | -237 kJ/mol | 61.8 °C |
| GGTCGTGGAAACATGACC ((((.((....)).)))) | -142 kJ/mol | 56.5 °C |
| GGTCGTGGAAACGCGACC (((((.(....).))))) | -213 kJ/mol | 60 °C |
| GGTCTACGAAAGTAAACC (((.(((....))).))) | -110 kJ/mol | 39.3 °C |
| GGTCTAGCGAAAGCTACC (((..(((....)))))) | -42.2 kJ/mol | 31.2 °C |
| GGTCTCCCGAAAGGGACC (((..(((....)))))) | -52.1 kJ/mol | 41.2 °C |
| GGTCTCGAAAGAGACACC ((((((....)))..))) | -38.5 kJ/mol | 48.4 °C |
| GGTCTCGAAAGAGGCACC ((((((....)))..))) | -60.8 kJ/mol | 39.1 °C |
| GGTCTCGGAAACGAAACC (((.(((....))).))) | -115 kJ/mol | 39.2 °C |

| Sequence | folding enthalpy [1] | Tm [2] |
| --- | --- | --- |
| GGTCTCGGAAACGGGACC ((((.((....)).)))) | -184 kJ/mol | 57.5 °C |
| GGTCTCGGAAACGGGATC (.((.((....)).)).) | -120 kJ/mol | 39 °C |
| GGTCTGAAAAGACC (((((....))))) | -130 kJ/mol | 61.7 °C |
| GGTCTGGAAACAGACC ((((((....)))))) | -159 kJ/mol | 63.9 °C |
| GGTCTGGGAAACCAAACC (((.(((....))).))) | -125 kJ/mol | 35.1 °C |
| GGTCTGGGAAACCAGATC (.(((((....))))).) | -108 kJ/mol | 49.4 °C |
| GGTCTGGGAAACCGGACC ((((.((....)).)))) | -193 kJ/mol | 58.6 °C |
| GGTCTGTCGAAAGACACC (((..(((....)))))) | -47.7 kJ/mol | 30.5 °C |
| GGTCTTCGAAAGAAACC (((.(((....)))))) | -76.8 kJ/mol | 32.9 °C |
| GGTGAACGAAAGTTACC (((.(((....)))))) | -98 kJ/mol | 40.6 °C |
| GGTGAAGAAATTCACC ((((((....)))))) | -136 kJ/mol | 52.6 °C |
| GGTGACACGAAAGTGACC (((..(((....)))))) | -66.1 kJ/mol | 38.1 °C |
| GGTGACCGAAAGGTACC (((.(((....)))))) | -91.3 kJ/mol | 49 °C |
| GGTGACGAAAGTCAAACC ((((((....)))..))) | -72.6 kJ/mol | 46.3 °C |
| GGTGACGAAAGTCCACC ((((((....))).))) | -108 kJ/mol | 50.8 °C |
| GGTGACGAAAGTCCCACC ((((((....)))..))) | -54 kJ/mol | 43.4 °C |
| GGTGACGAAAGTCGCACC ((((((....)))..))) | -58.1 kJ/mol | 45.6 °C |
| GGTGACGGAAACATCACC (((((.(....).))))) | -138 kJ/mol | 43.7 °C |
| GGTGACGGAAACGTCGTC (..((((....))))..) | -58 kJ/mol | 42 °C |
| GGTGATCGAAAGATGACC (((.(((....))).))) | -140 kJ/mol | 47.9 °C |
| GGTGCAACGAAAGTTACC (((..(((....)))))) | -54.7 kJ/mol | 27.7 °C |
| GGTGCACCGAAAGGTACC (((..(((....)))))) | -48.5 kJ/mol | 37.6 °C |
| GGTGCACGAAAGTGACC (((.(((....)))))) | -73 kJ/mol | 49 °C |

| Sequence | folding enthalpy [1] | Tm [2] |
| --- | --- | --- |
| GGTGCACGAAAGTGTACC (((.(((....))).))) | -159 kJ/mol | 64.5 °C |
| GGTGCAGAAATGCACC ((((((....)))))) | -108 kJ/mol | 68 °C |
| GGTGCAGGAAACTGCGCC ((.((((....)))).)) | -144 kJ/mol | 65.3 °C |
| GGTGCAGGAAACTGTGCC ((..(((....)))..)) | -109 kJ/mol | 48.5 °C |
| GGTGCCCGAAAGGGTACC (((.(((....))).))) | -140 kJ/mol | 68.2 °C |
| GGTGCCGAAAGGCAACC ((((((....))).))) | -82.1 kJ/mol | 66.1 °C |
| GGTGCCGAAAGGCCAACC ((((((....)))..))) | -53.3 kJ/mol | 44.1 °C |
| GGTGCCGAAAGGCGAACC ((((((....)))..))) | -62.6 kJ/mol | 46.9 °C |
| GGTGCCGAAAGGCGCACC ((((((....)))..))) | -46.1 kJ/mol | 53.2 °C |
| GGTGCCGAAAGGCGGACC ((((((....)))..))) | -58.2 kJ/mol | 45.7 °C |
| GGTGCCGAAAGGCTAACC ((((((....)))..))) | -63.8 kJ/mol | 50.7 °C |
| GGTGCCGAAAGGCTACC ((((((....))).))) | -72.1 kJ/mol | 57.8 °C |
| GGTGCCGCGAAAGCGACC (((..(((....)))))) | -41 kJ/mol | 45.6 °C |
| GGTGCCGGAAACAGCACC (((((.(....).))))) | -193 kJ/mol | 53.5 °C |
| GGTGCCGGAAACGGCATC (.(((((....))))).) | -63.3 kJ/mol | 62.4 °C |
| GGTGCGCCGAAAGGCACC (((..(((....)))))) | -55.4 kJ/mol | 51.6 °C |
| GGTGCGGGAAACCGCGCC ((.((((....)))).)) | -131 kJ/mol | 68.7 °C |
| GGTGCGTCGAAAGACACC (((..(((....)))))) | -54.4 kJ/mol | 37.1 °C |
| GGTGCTACGAAAGTAACC (((..(((....)))))) | -56.5 kJ/mol | 29.1 °C |
| GGTGCTCGAAAGAGGACC (((.(((....))).))) | -199 kJ/mol | 59.7 °C |
| GGTGCTGGAAACAGCGCC ((.((((....)))).)) | -143 kJ/mol | 64.9 °C |
| GGTGGACCGAAAGGTACC (((..(((....)))))) | -56.2 kJ/mol | 45 °C |
